Screening results as filed in PubChem BioAssay.
UHRF1 binding = UHRF1 methyl-DNA binding inhibition | Q96T88 | UHRF1 binding to methylated oligo, TR-FRET | inhibition, % at 4.4 µM | 370,000 compounds, 0.75% hits | AID 687016;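 note: UHRF1 SRA domain binding a hemimethylated CpG hairpin DNA probe; 0% = median of test compound wells and 100% = reference inhibitor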
MBD2 inh = inhibitors of human MBD2 binding to methylated oligonucleotide; Q9UBB5; TR-FRET; inhibition, % at 4.4 µM; 370,000 compounds, 0.31% hits; in the data active = inhibition above about 13%
HCV NS3 hel inh = inhibitors of Hepatitis C virus NS3 helicase | NS3 helicase DNA unwinding, Cy5 molecular beacon fluorescence | inhibition, % at 10.9 µM | 290,000 compounds, 0.56% hits | AID 1800;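 active = inhibition above the mean of all tested compounds plus 3 SD, set per campaign, cut at about 35% in these data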;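 note: 0% = DMSO wells and 100% = thioflavine S control wells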
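Material: hepatitis C virus NS3 helicase domain fragment enzyme; measured by: Cy5 fluorescence, 0 and 60 min reads; control set: DMSO and thioflavine S; incubation: 60 min unwinding reaction at 25 °C after ATP addition; read-out basis: % inhibition from 60/0 min fluorescence ratio, DMSO 0%, thioflavine S 100%; repeats: singlicate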
DNMT1 block = blocks human DNA methyltransferase DNMT1 | DNMT1 molecular beacon, Hinp1I cleavage, fluorescence | inhibition (reported as % activation of signal), % at 10 µM | 360,000 compounds, 0.83% hits | AID 588458; in the data active = inhibition above about 50%
Pemphigus Ab inh = blocks pemphigus antibody binding to human desmoglein-3. DSG3-coupled beads, scFv-anti-DSG3-GFP binding, flow cytometry; active compounds read low. 310,000 compounds, 0.48% hits. binding (percent of control), % at 10 µM;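 active = binding more than 3 SD below its plate's average and above zero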;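 note: hits lower antibody fragment binding to DSG3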
SUMO1-SIM PPI = SUMO1-SIM interaction modulation; P63165; AID 602429; SUMO1 binding to a labelled peptide, TR-FRET, 1 h; inhibition, % at 20 µM; 360,000 compounds, 0.33% hits; in the data active = inhibition above about 37%
Target sequence (P63165 whole entry, looked up): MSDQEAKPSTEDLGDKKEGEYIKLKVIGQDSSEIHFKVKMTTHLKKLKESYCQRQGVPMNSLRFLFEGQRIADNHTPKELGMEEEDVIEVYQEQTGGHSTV
UHRF1 DNA bind = counter-screen for MBD2 inhibitors: human UHRF1 methylated DNA binding inhibitors; AID 720530; shares compounds with MBD2 inh; 1,000 compounds, 25% hits; UHRF1 binding to methylated oligonucleotide, TR-FRET; inhibition, % at 4.4 µM;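 note: UHRF1 SRA domain binding a labeled hemimethylated CpG hairpin DNA; 0% = vehicle only and 100% = reference inhibitor with vehicle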
MBD2 confirm = confirmation of human MBD2-DBD methylated oligonucleotide binding inhibitors; shares compounds with MBD2 inh; TR-FRET MBD2-DBD binding to methylated oligonucleotide; inhibition, % at 4.4 µM; 1,000 compounds, 26% hits; AID 720531; in the data active = inhibition above about 14%
The depositor's hits bear a star; nt = not tested or not shown. Only some compounds are listed: those with a hit (about 2.5% of all), similar ones and a draw of the others. Cut-off read from the data, not from the text of the source, unless noted: active = inhibition above about 21%; inactive = the rest.

SMILES	UHRF1 binding	MBD2 inh	HCV NS3 hel inh	DNMT1 block	Pemphigus Ab inh	SUMO1-SIM PPI	UHRF1 DNA bind	MBD2 confirm
Cc1ccc(SCCN2CCC(C(C)(C)C)CCC2=O)cc1 (stereo not drawn)	29.8*	13.6*	-4.7	1.4	102.1	12.5	4.7	4.0
COc1ccc(CC(=O)N2CCN(c3cccc(C)c3C)CC2)cc1	1.5	15.8*	-16.2	-3.0	115.4	-0.6	4.9	3.5
CC1CCC(NC(=O)c2cccc(S(=O)(=O)NCc3ccccc3)c2)CC1 (stereo not drawn)	-0.2	-4.2	nt	-5.9	100.8	8.2	nt	nt
Cc1ccc(-n2c(SCC(=O)Nc3ccccc3-c3ccccc3)nnc2-c2cccs2)cc1	0.8	0.8	nt	nt	nt	nt	nt	nt
O=c1cc(CN2CCC(Cc3ccccc3)CC2)nc2sccn12	0.6	-3.0	-3.9	-3.2	101.3	0.7	nt	nt
Cc1cccc(C)c1N=Cc1c(O)n(-c2nccs2)c(=O)c2ccccc12	nt	nt	12.9	-2.8	96.4	-5.2	nt	nt
Cc1ccc([C@@H]2C[C@H]3[C@@H](CN2S(=O)(=O)c2ccc(C)cc2)C(=O)C[C@@H](c2ccccc2F)N3S(=O)(=O)c2ccc(C)cc2)cc1	26.9*	14.7*	nt	3.2	nt	-4.2	3.0	2.7
CC(Cl)=CCn1c(NCCc2ccccc2)nc2c1c(=O)n(C)c(=O)n2C	-3.0	-0.2	nt	-0.5	nt	-13.9	nt	nt
C=C(C)Cn1c(COc2ccccc2)nnc1SCC(=O)O	-0.2	15.3*	-0.6	-0.8	98.3	1.0	4.1	2.9
